ARFGAP1 inh = rat ARFGAP1 inhibition; Q62848; Arfgap1-stimulated ARF1 GTP hydrolysis, GDP FP detection; inhibition, % at 16.5 µM; hit rate 0.26% among 360,000; AID 651572;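 active = inhibition above a per-plate limit, mean inhibition of low control wells plus 3 SD, cut at about 25% in these data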;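 note: 0% = DMSO wells with enzyme and 100% = wells lacking Arfgap1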
Target sequence (Q62848 1-136 limits assumed): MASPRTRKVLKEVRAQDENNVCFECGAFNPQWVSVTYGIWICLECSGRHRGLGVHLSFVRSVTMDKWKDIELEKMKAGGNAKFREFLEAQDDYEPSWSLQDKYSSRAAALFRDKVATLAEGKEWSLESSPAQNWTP
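Material: truncated rat Arfgap1 GAP domain; Incubation: compound-enzyme preincubation 20 min, reaction 120 min, detection 60 min, 25 °C; Read-out: percent inhibition of Arfgap1-stimulated GTP hydrolysis; Technique: FP, GDP Alexa 633 tracer displaced from anti-GDP antibody, 620/688 nm; Controls: No-Arfgap1 wells (100%) versus DMSO full-reaction wells (0%); Replication: single well per compound.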
rCAG RNA binder = molecules binding r(CAG) RNA repeats. r(CAG) RNA repeat, TO-PRO-1 dye displacement fluorescence. inhibition, % at 3 µM. hit rate 1.3% among 370,000. AID 651821;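 active = inhibition above the plate cutoff, the mean of all test compounds on that plate plus 3 SD, cut at about 35% in these data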;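 note: 0% = DMSO alone and 100% = 100 µM mitoxantrone as full dye displacement; higher means more dye released from RNA so lower well fluorescence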
NadD block = NadD (S. aureus) enzyme inhibition; purified NadD enzyme, colorimetric absorbance read-out; inhibition, % at 20 µM; hit rate 0.78% among 360,000; in the data active = inhibition above about 26%
ASAP1 inh = inhibitors of human ASAP1 ArfGAP activity. inhibition, % at 16.5 µM. ASAP1-stimulated ARF1 GTP hydrolysis, GDP FP detection. hit rate 0.19% among 360,000. Q9ULH1; in the data active = inhibition above about 25%;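 note: 0% = vehicle with enzyme and substrate and 100% = no enzyme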
Target sequence (Q9ULH1 325-724 limits assumed): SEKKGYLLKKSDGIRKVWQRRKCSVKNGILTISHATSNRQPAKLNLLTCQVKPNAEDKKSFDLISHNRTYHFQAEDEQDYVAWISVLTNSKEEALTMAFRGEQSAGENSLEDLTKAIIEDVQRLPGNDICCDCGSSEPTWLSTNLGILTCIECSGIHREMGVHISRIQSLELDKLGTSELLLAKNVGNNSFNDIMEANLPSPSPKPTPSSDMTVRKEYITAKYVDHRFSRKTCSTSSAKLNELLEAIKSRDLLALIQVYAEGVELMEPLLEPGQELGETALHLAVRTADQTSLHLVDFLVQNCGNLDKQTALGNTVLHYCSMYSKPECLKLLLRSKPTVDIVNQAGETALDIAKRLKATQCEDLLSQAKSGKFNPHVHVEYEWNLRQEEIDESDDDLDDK
rCAG bind conf = r(CAG) RNA repeat binding, confirmation. shares compounds with rCAG RNA binder. TO-PRO-1 dye displacement fluorescence. inhibition, % at 3 µM. hit rate 70% among 4,300;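 active = inhibition above a per-plate cutoff, the mean inhibition of sample wells plus 3 SD, cut at about 35% in these data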;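 note: loss of TO-PRO-1 fluorescence as compound displaces dye from 1x1 AA loop RNA; 0% = DMSO only wells and 100% = 100 µM mitoxantrone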
DNA CAG counter = disrupts DNA CAG TO-PRO-1 complex, flagging rCAG hits; shares compounds with rCAG RNA binder; d(CAG) DNA oligo TO-PRO-1 dye displacement, fluorescence; hit rate 94% among 4,300; AID 652068; inhibition, % at 3 µM;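 active = inhibition above its plate's cutoff, the mean test-well inhibition plus 3 SD, cut at about 4.8% in these data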;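 note: 0% = DNA dye mix with DMSO and 100% = 100 µM mitoxantrone; hits displace the dye from DNA and so lower well fluorescence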
dCAG dye DR = disrupts DNA CAG TO-PRO-1 complex in dose response; shares compounds with rCAG RNA binder; DNA CAG/GTC duplex TO-PRO-1 dye displacement fluorescence; IC50, µM; hit rate 20% among 250; in the data active = IC50 below about 10 µM
* hit, by the source's call; / = no result shown. Most compounds without a hit are left out; they make up all but 2.2% or so of the library.

SMILES	ARFGAP1 inh	rCAG RNA binder	NadD block	ASAP1 inh	rCAG bind conf	DNA CAG counter	others
CSc1ccc(OCC(=O)Nc2ccc(N3CCOCC3)c(Cl)c2)cc1	9	-6	5	1	/	/
CN(C)c1ccc(C(=O)/C=C/c2ccco2)cc1	-3	14	5	-4	/	/
CNC(=S)Nc1cc(S(=O)(=O)Nc2cc(Cl)ccc2Cl)ccc1N1CCCC1	11	37*	18	-2	43*	19*
C=CCN1C(=O)[C@@H](CC(=O)N2CCOCC2)[C@]2(C(=O)OCC)CCCCC/C=C/12	/	8	/	/	/	/
Cc1noc(NS(=O)(=O)c2ccc(NC(=O)c3ccc(N4C(=O)c5ccccc5C4=O)cc3)cc2)c1C	7	74*	9	-2	59*	26*
COC(=O)c1sc2nc(-c3ccco3)ccc2c1N	3	50*	10	4	23	12*
CC(c1ccccc1)C(NC(=O)OCC1c2ccccc2-c2ccccc21)C(=O)O (stereo not drawn)	-16	46*	1	-7	42*	8.9*
COc1cc(/C=C2\SC(=S)N(CCCCC(=O)O)C2=O)ccc1OS(=O)(=O)c1ccc(C)cc1	0	79*	23	8	80*	44*
CN(C)S(=O)(=O)c1cccc(C(=O)N/N=C\c2ccnc3ccccc23)c1	/	2	/	/	/	/
CCCCN1CC(=O)N2[C@H](C[C@@]3(n4ccc5ccccc54)c4ccccc4N(S(=O)(=O)c4ccccc4)[C@@H]23)C1=O	/	12	/	/	/	/
CCCCc1c(-c2ccccc2OC)ncn1Cc1ccc(C(C)(C)C)cc1	-1	0	/	-19	/	/
Cc1ccccc1-c1cccc2[nH]c3c(c12)CCN1C(=O)[C@H]2[C@H](C)ON(C)[C@H]2C[C@@H]31	8	7	/	-4	/	/
COc1ccc(C2C(C(=O)Nc3c(C)cccc3C)CCC(=O)N2c2ccc(OC)cc2)cc1 (stereo not drawn)	/	8	/	/	/	/
CC(=O)Nc1ccc(S(=O)(=O)Nc2nc3ccc(C)cc3s2)cc1	5	22	-2	-7	/	/
CCCCCCN1C[C@H](n2cc(C3CC3)nn2)[C@@H](O)C[C@@H]1c1ccccc1	-7	0	-1	0	/	/
COc1ccccc1C1C2=C(N=c3s/c(=C/c4cccc(OCC(=O)O)c4)c(=O)n31)c1ccccc1CC2 (stereo not drawn)	-2	59*	26	-3	78*	43*
CSCC[C@@H](Nc1nc(-c2ccccc2)nc2c1oc1ccccc12)C(=O)O	-5	69*	7	9	71*	25*
CCOC(=O)[C@H](Cc1ccccc1)NC(=O)[C@H]1C[C@@]2(N3CCCCC3)c3ccccc3N(C(=O)OC(C)(C)C)[C@H]2N1C(=O)OC(C)(C)C	/	6	/	/	/	/
CCC(C(=O)Nc1ccc(C(=O)O)cc1NC(=O)C(CC)c1ccccc1)c1ccccc1 (stereo not drawn)	-2	63*	4	1	57*	23*
Cc1ccc(CNC(=O)[C@@H](Cc2ccccc2)NC(=O)[C@H]2O[C@@H](n3ccc(N)nc3=O)[C@H](O)[C@@H]2O)o1	-8	5	/	-3	/	/
COc1cc(/C=C2\SC(=S)N(Nc3ncc(C(F)(F)F)cc3Cl)C2=O)ccc1O	9	53*	16	7	63*	32*
CC(C)=CCc1c(O)cc2c(=O)c3ccc(O)cc3oc2c1O	9	33	3	1	/	/
OC(c1ccccc1)(c1ccccc1)C1CCN(CCCOc2ccc(Br)cc2)CC1	/	1	/	/	/	/
COc1ccc(C#CCN(Cc2ccc(OC)cc2OC)C(N)=NC(=O)CCc2ccccc2)cc1	/	7	/	/	/	/
CC(=O)Nc1ccc(C(=O)/C=C/c2ccco2)cc1	-7	35*	7	4	25	13*
SMILES	ARFGAP1 inh	rCAG RNA binder	NadD block	ASAP1 inh	rCAG bind conf	DNA CAG counter	others
O=C(O)c1cc(S(=O)(=O)N2CCN(S(=O)(=O)c3ccc4ccccc4c3)CC2)ccc1Br	-7	53*	7	3	43*	15*
O=C(CSc1nc2sc3c(c2c(=O)n1-c1ccc(Cl)cc1)CCC3)Nc1ccc(C(=O)O)cc1	/	58*	/	/	52*	22*
Cc1ccc(N2CC(C(=O)Nc3ccc(S(=O)(=O)Nc4nccs4)cc3)CC2=O)cc1 (stereo not drawn)	1	36*	2	-4	27	6.7*
Cc1cc(NC(=S)N(Cc2cccc(Br)c2)CC2CCC(C(=O)O)CC2)ccc1Cl (stereo not drawn)	1	46*	19	-7	64*	24*
CC(=O)c1cccc(S(=O)(=O)N2CCCC(c3nc4c(nnn4Cc4ccccc4Cl)c(=O)[nH]3)C2)c1 (stereo not drawn)	-5	11	3	-17	/	/
O=C(Nc1ccccc1C(=O)O)c1cccc(NC(=O)c2ccc(Br)o2)c1	-1	45*	-4	-6	40*	7.8*
O=C(Nc1ccccc1)Nc1ncc([N+](=O)[O-])s1	0	11	-1	7	/	/
O=C1c2ccccc2C(=O)N1c1ncc(Cc2ccc(Cl)cc2)s1	-4	42*	4	3	12	2
COc1ccc(Br)cc1C(=O)Nc1ccc(N2CCN(S(C)(=O)=O)CC2)cc1	-2	6	-2	-7	/	/
O=C(Nc1ccccc1C(=O)O)c1cccc(C(=O)Nc2ccccc2C(=O)O)c1	-3	50*	-2	4	42*	9.1*
COc1cc(OC)c(NC(=O)Nc2ccc(OC)c(OC)c2)cc1Cl	5	-3	-2	14	/	/
CN(c1ccccc1)S(=O)(=O)c1ccc(NC(=S)NC(=O)c2ccccc2)cc1	10	8	-6	13	/	/
Cn1c(COc2ccccc2)nnc1SCC(=O)Nc1ccc(OCc2ccccc2)cc1	/	6	/	/	/	/
COc1ccc(-c2nn(-c3ccccc3)cc2C=O)cc1[N+](=O)[O-]	2	2	-4	17	/	/
Cc1cc(C(C)(C)C)cc(C)c1S(=O)(=O)N1CCN(C(=O)c2cc([N+](=O)[O-])c[nH]c2=O)CC1	11	35*	22	-4	54*	18*
CCOc1ccc(-n2c(SCC(=O)Nc3ccc(S(=O)(=O)Nc4cc(C)nc(C)n4)cc3)nnc2-c2ccc(OC)cc2)cc1	/	41*	/	/	44*	15*
N/C(=N\N=C\c1cccs1)SC1CC(=O)N(c2ccc(Br)cc2)C1=O (stereo not drawn)	5	38*	13	0	70*	25*	dCAG dye DR=>30
O=c1ccc2cc3c([nH]c4ccc(Br)cc43)oc-2c1O	13	100*	17	15	92*	68*
Cc1ccc(Oc2nc(CN3CCOCC3)nc3sc4c(c23)CCC(C)C4)cc1 (stereo not drawn)	-1	-3	3	-2	/	/
CC1(C(=O)NS(=O)(=O)c2ccc(Cl)s2)CCN1C(=O)C1(c2ccc(Cl)cc2)CC1 (stereo not drawn)	-5	54*	-2	2	49*	14*

Source: PubChem BioAssay (several laboratories)
